From ChEMBL document CHEMBL1671716, “Antimicrobial susceptibility patterns for recent clinical isolates of anaerobic bacteria in South Korea” (2010)
In brackets after ≈: the same amount, converted by molar mass.

Columns and labels:
Finegoldia magna [1] = assay: Antimicrobial activity against Finegoldia magna assessed as percent susceptible isolates after 48 hrs by agar dilution method; assay type: functional
Summary of the method: (§1)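 CLSI agar dilution (M11-A7); inoculum 10^5 CFU applied by replicator; plates incubated anaerobically 48 h at 37°C. For piperacillin-tazobactam, tazobactam held constant at 4 μg/ml.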

Parvimonas micra [2] = assay: Antimicrobial activity against Peptostreptococcus micros after 48 hrs by agar dilution method; assay type: functional; summary of the method: as §1
Eubacterium sp. [3] = assay: Antimicrobial activity against Eubacterium sp. after 48 hrs by agar dilution method; assay type: functional; summary of the method: as §1
Prevotella bivia [4] = assay: Antimicrobial activity against Prevotella bivia assessed as percent resistant isolates after 48 hrs by agar dilution method; assay type: functional
Summary of the method: (§2)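 CLSI agar dilution on recent Korean clinical anaerobe isolates. Inoculum 10^5 CFU per spot by replicator. Plates incubated in an anaerobic chamber at 37°C for 48 h. For piperacillin plus tazobactam, tazobactam was held constant at 4 μg/ml. Resistance and susceptibility rates derived from MICs.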

Schaalia meyeri [5] = assay: Antimicrobial activity against Actinomyces meyeri assessed as percent susceptible isolates after 48 hrs by agar dilution method; assay type: functional
Actinomyces naeslundii [6] = assay: Antimicrobial activity against Actinomyces naeslundii assessed as percent resistant isolates after 48 hrs by agar dilution method; assay type: functional; summary of the method: as §2
Eubacterium sp. [7] = assay: Antimicrobial activity against Eubacterium sp. assessed as percent resistant isolates after 48 hrs by agar dilution method; assay type: functional; summary of the method: as §2
Prevotella intermedia [8] = assay: Antimicrobial activity against Prevotella intermedia after 48 hrs by agar dilution method; assay type: functional; summary of the method: as §1
Bacteroides ovatus [9] = assay: Antimicrobial activity against Bacteroides ovatus after 48 hrs by agar dilution method; assay type: functional
Summary of the method: (§3)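 MICs on clinical anaerobe isolates by the CLSI agar dilution method. Inoculum of 10^5 CFU applied with a Steers replicator. Plates incubated 48 h at 37°C in an anaerobic chamber.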

Actinomyces israelii [10] = assay: Antimicrobial activity against Actinomyces israelii assessed as percent susceptible isolates after 48 hrs by agar dilution method; assay type: functional
Bacteroides ovatus [11] = assay: Antimicrobial activity against Bacteroides ovatus assessed as percent resistant isolates after 48 hrs by agar dilution method; assay type: functional; summary of the method: as §2
Schaalia odontolytica [12] = assay: Antimicrobial activity against Actinomyces odontolyticus assessed as percent resistant isolates after 48 hrs by agar dilution method; assay type: functional; summary of the method: as §2
[13] = tested on: Parabacteroides distasonis; assay: Antimicrobial activity against Bacteroides distasonis assessed as percent resistant isolates after 48 hrs by agar dilution method; assay type: functional; summary of the method: as §2
Prevotella bivia [14] = assay: Antimicrobial activity against Prevotella bivia assessed as percent susceptible isolates after 48 hrs by agar dilution method; assay type: functional; summary of the method: as §1
Prevotella buccae = assay: Antimicrobial activity against Prevotella buccae assessed as percent resistant isolates after 48 hrs by agar dilution method; assay type: functional, Segatella buccae; summary of the method: as §2
Prevotella intermedia [15] = assay: Antimicrobial activity against Prevotella intermedia assessed as percent susceptible isolates after 48 hrs by agar dilution method; assay type: functional; summary of the method: as §1
Finegoldia magna [16] = assay: Antimicrobial activity against Finegoldia magna assessed as percent resistant isolates after 48 hrs by agar dilution method; assay type: functional; summary of the method: as §2
Schaalia meyeri [17] = assay: Antimicrobial activity against Actinomyces meyeri after 48 hrs by agar dilution method; assay type: functional; summary of the method: as §3
[18] = tested on: Parabacteroides distasonis; assay: Antimicrobial activity against Bacteroides distasonis assessed as percent susceptible isolates after 48 hrs by agar dilution method; assay type: functional
Actinomyces israelii [19] = assay: Antimicrobial activity against Actinomyces israelii after 48 hrs by agar dilution method; assay type: functional; summary of the method: as §3
Parvimonas micra [20] = assay: Antimicrobial activity against Peptostreptococcus micros assessed as percent susceptible isolates after 48 hrs by agar dilution method; assay type: functional; summary of the method: as §2
Phocaeicola vulgatus [21] = assay: Antimicrobial activity against Bacteroides vulgatus assessed as percent resistant isolates after 48 hrs by agar dilution method; assay type: functional; summary of the method: as §2
Eggerthella lenta [22] = assay: Antimicrobial activity against Eubacterium lentum assessed as percent resistant isolates after 48 hrs by agar dilution method; assay type: functional; summary of the method: as §2
Bifidobacterium sp. [23] = assay: Antimicrobial activity against Bifidobacterium sp. assessed as percent susceptible isolates after 48 hrs by agar dilution method; assay type: functional; summary of the method: as §1
Bacteroides caccae [24] = assay: Antimicrobial activity against Bacteroides caccae after 48 hrs by agar dilution method; assay type: functional; summary of the method: as §3
Anaerococcus prevotii = assay: Antimicrobial activity against Anaerococcus prevotii assessed as percent susceptible isolates after 48 hrs by agar dilution method; assay type: functional
[25] = tested on: Peptoniphilus asaccharolyticus; assay: Antimicrobial activity against Peptoniphilus asaccharolyticus after 48 hrs by agar dilution method; assay type: functional; summary of the method: as §1
Phocaeicola vulgatus [26] = assay: Antimicrobial activity against Bacteroides vulgatus assessed as percent susceptible isolates after 48 hrs by agar dilution method; assay type: functional
Eggerthella lenta [27] = assay: Antimicrobial activity against Eubacterium lentum assessed as percent susceptible isolates after 48 hrs by agar dilution method; assay type: functional; summary of the method: as §1
Schaalia meyeri [28] = assay: Antimicrobial activity against Actinomyces meyeri assessed as percent resistant isolates after 48 hrs by agar dilution method; assay type: functional; summary of the method: as §2
[29] = tested on: Bacteroides thetaiotaomicron; assay: Antimicrobial activity against Bacteroides thetaiotaomicron assessed as percent resistant isolates after 48 hrs by agar dilution method; assay type: functional; summary of the method: as §2
Bacteroides fragilis = assay: Antimicrobial activity against Bacteroides fragilis assessed as percent resistant isolates after 48 hrs by agar dilution method; assay type: functional; summary of the method: as §2
[30] = tested on: Peptoniphilus asaccharolyticus; assay: Antimicrobial activity against Peptoniphilus asaccharolyticus assessed as percent resistant isolates after 48 hrs by agar dilution method; assay type: functional; summary of the method: as §2
[31] = tested on: Bacteroides thetaiotaomicron; assay: Antimicrobial activity against Bacteroides thetaiotaomicron assessed as percent susceptible isolates after 48 hrs by agar dilution method; assay type: functional
Bacteroides caccae [32] = assay: Antimicrobial activity against Bacteroides caccae assessed as percent susceptible isolates after 48 hrs by agar dilution method; assay type: functional
Actinomyces naeslundii [33] = assay: Antimicrobial activity against Actinomyces naeslundii assessed as percent susceptible isolates after 48 hrs by agar dilution method; assay type: functional
Bifidobacterium sp. [34] = assay: Antimicrobial activity against Bifidobacterium sp. assessed as percent resistant isolates after 48 hrs by agar dilution method; assay type: functional; summary of the method: as §2
Finegoldia magna [35] = assay: Antimicrobial activity against Finegoldia magna after 48 hrs by agar dilution method; assay type: functional; summary of the method: as §1
Hoylesella oralis = assay: Antimicrobial activity against Prevotella oralis assessed as percent susceptible isolates after 48 hrs by agar dilution method; assay type: functional
Summary of the method: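 CLSI agar dilution MIC testing of clinical isolates. 10^5 CFU spotted by replicator, plates incubated 48 h at 37°C in an anaerobic chamber. Susceptibility rates derived from the MICs.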

Schaalia odontolytica [36] = assay: Antimicrobial activity against Actinomyces odontolyticus after 48 hrs by agar dilution method; assay type: functional; summary of the method: as §3

## COc1c(N2C[C@@H]3CCCN[C@@H]3C2)c(F)cc2c(=O)c(C(=O)O)cn(C3CC3)c12 [MOXIFLOXACIN]
Finegoldia magna [1]
  Activity: 60%
Parvimonas micra [2]
  MIC50: 0.125 µg/mL (≈ 0.311 µM)
  MIC90: 0.25 µg/mL (≈ 0.623 µM)
Eubacterium sp. [3]
  MIC50: 1 µg/mL (≈ 2.49 µM)
  MIC90: 2 µg/mL (≈ 4.98 µM)
Prevotella bivia [4]
  Activity: 11%
Schaalia meyeri [5]
  Activity: 92%
Actinomyces naeslundii [6]
  Activity: 0%
Eubacterium sp. [7]
  Activity: 0%
Prevotella intermedia [8]
  MIC: 0.5 µg/mL (≈ 1.25 µM)
  MIC50: 0.5 µg/mL (≈ 1.25 µM)
  MIC90: 0.5 µg/mL (≈ 1.25 µM)
Bacteroides ovatus [9]
  MIC50: 2 µg/mL (≈ 4.98 µM)
  MIC90: 16 µg/mL (≈ 39.9 µM)
Actinomyces israelii [10]
  Activity: 92%
Bacteroides ovatus [11]
  Activity: 18%
Schaalia odontolytica [12]
  Activity: 0%
[13]
  Activity: 18%
Prevotella bivia [14]
  Activity: 56%
Prevotella buccae
  Activity: 11%
Prevotella intermedia [15]
  Activity: 100%
Finegoldia magna [16]
  Activity: 27%
Schaalia meyeri [17]
  MIC50: 1 µg/mL (≈ 2.49 µM)
  MIC90: 2 µg/mL (≈ 4.98 µM)
[18]
  Activity: 72%
Actinomyces israelii [19]
  MIC50: 1 µg/mL (≈ 2.49 µM)
  MIC90: 2 µg/mL (≈ 4.98 µM)
Parvimonas micra [20]
  Activity: 8%
Phocaeicola vulgatus [21]
  Activity: 18%
Eggerthella lenta [22]
  Activity: 0%
Bifidobacterium sp. [23]
  Activity: 92%
Bacteroides caccae [24]
  MIC50: 2 µg/mL (≈ 4.98 µM)
  MIC90: 16 µg/mL (≈ 39.9 µM)
Anaerococcus prevotii
  Activity: 87%
[25]
  MIC50: 0.25 µg/mL (≈ 0.623 µM)
  MIC90: 2 µg/mL (≈ 4.98 µM)
Phocaeicola vulgatus [26]
  Activity: 72%
Eggerthella lenta [27]
  Activity: 92%
Schaalia meyeri [28]
  Activity: 0%
[29]
  Activity: 18%
Bacteroides fragilis
  Activity: 11%
[30]
  Activity: 0%
[31]
  Activity: 72%
Bacteroides caccae [32]
  Activity: 72%
Actinomyces naeslundii [33]
  Activity: 92%
Bifidobacterium sp. [34]
  Activity: 0%
Finegoldia magna [35]
  MIC50: 0.5 µg/mL (≈ 1.25 µM)
  MIC90: 8 µg/mL (≈ 19.9 µM)
Hoylesella oralis
  Activity: 56%
Schaalia odontolytica [36]
  MIC50: 1 µg/mL (≈ 2.49 µM)
  MIC90: 2 µg/mL (≈ 4.98 µM)
